What was measured:
P388 [1] = experiment: Antitumor activity against mouse P388 cells allografted in male CDF1 mouse assessed as change in body weight at 50 mg/kg, ip administered daily for 9 days as Klucel suspension starting 24 hrs after tumor inoculation; assay type: functional; conditions: route intraperitoneal
Procedure, shortened: (§1)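 Ascitic fluid carrying P388 cells was inoculated ip. Compound was given ip in nine daily doses, starting 24 h after inoculation, in Klucel (hydroxypropylcellulose) suspension or in saline with Tween-80. Body-weight difference (treated minus control) was recorded on day 5. Survival was scored as %T/C of median survival time, and 30-day survival counted as cure.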

P388 [2] = experiment: Antitumor activity against mouse P388 cells allografted in male CDF1 mouse assessed as change in body weight at 6.25 mg/kg, ip administered daily for 9 days as Klucel suspension starting 24 hrs after tumor inoculation; assay type: functional; conditions: route intraperitoneal; procedure, shortened: as §1
L1210 = experiment: Antileukemic activity against mouse L1210 cells allografted in female BDF1 mouse assessed as change in body weight at 50 mg/kg, ip administered daily for 9 days as Klucel suspension starting 24 hrs after tumor inoculation; assay type: functional; conditions: route intraperitoneal
Procedure, shortened: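 Ascitic fluid carrying L1210 cells was inoculated ip. Compound was given ip as a Klucel (hydroxypropylcellulose) suspension in nine daily doses, starting 24 h after inoculation. Body-weight difference (treated minus control) was recorded on day 5. Survival was scored as %T/C of mean survival time.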

P388 [3] = experiment: Antitumor activity against mouse P388 cells allografted in male CDF1 mouse assessed as change in body weight at 25 mg/kg, ip administered daily for 9 days as Klucel suspension starting 24 hrs after tumor inoculation; assay type: functional; conditions: route intraperitoneal; procedure, shortened: as §1
P388 [4] = experiment: Antitumor activity against mouse P388 cells allografted in female BDF1 mouse assessed as change in body weight at 25 mg/kg, ip administered daily for 9 days as Klucel suspension starting 24 hrs after tumor inoculation; assay type: functional; conditions: route intraperitoneal; procedure, shortened: as §1
P388 [5] = experiment: Antitumor activity against mouse P388 cells allografted in female CDF1 mouse assessed as change in body weight at 100 mg/kg, ip administered daily for 9 days as Klucel suspension starting 24 hrs after tumor inoculation; assay type: functional; conditions: route intraperitoneal; procedure, shortened: as §1
Mus musculus [6] = experiment: Toxicity in female BDF1 mouse allografted with mouse P388 cells assessed as animal survival at 12.5 mg/kg, ip administered daily for 9 days as Klucel suspension starting 24 hrs after tumor inoculation; assay type: organism-based; set-up: dose 12.5 mg/kg, route intraperitoneal; conditions: in vivo
Procedure, shortened: (§2)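 P-388 leukemia ascitic fluid inoculated ip. Compound given ip as a suspension in Klucel (hydroxypropylcellulose), once daily for nine doses beginning 24 h post-inoculation. Acute toxicity assessed as toxicity-day survivors per group. Survival was followed up to 30 days, with 30-day survival counted as "cure". Follows NCI screening protocols.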

P388 [7] = experiment: Antitumor activity against mouse P388 cells allografted in female BDF1 mouse assessed as disease cures by measuring 30-days host survival at 12.5 mg/kg, ip administered daily for 9 days as Klucel suspension starting 24 hrs after tumor inoculation relative to control; assay type: functional; conditions: route intraperitoneal
Procedure, shortened: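 P388 leukemia given as an ascitic fluid cell inoculum, ip, to mice of the strain and sex in each line. Nine daily ip doses were given in a Klucel (hydroxypropylcellulose) suspension, starting 24 h after inoculation. Read-out is median survival time as %T/C, with >125 taken as significant; a "cure" means 30-day survival.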

Mus musculus [8] = experiment: Toxicity in female CDF1 mouse allografted with mouse P388 cells assessed as animal survival at 200 mg/kg, ip administered daily for 9 days as Klucel suspension starting 24 hrs after tumor inoculation; assay type: organism-based; set-up: dose 200 mg/kg, route intraperitoneal; conditions: in vivo; procedure, shortened: as §2
P388 [9] = experiment: Antitumor activity against mouse P388 cells allografted in female CDF1 mouse assessed as change in body weight at 50 mg/kg, ip administered daily for 9 days as Klucel suspension starting 24 hrs after tumor inoculation; assay type: functional; conditions: route intraperitoneal; procedure, shortened: as §1
Mus musculus [10] = experiment: Toxicity in male CDF1 mouse allografted with mouse P388 cells assessed as animal survival at 50 mg/kg, ip administered daily for 9 days as Klucel suspension starting 24 hrs after tumor inoculation; assay type: organism-based; set-up: dose 50 mg/kg, route intraperitoneal; conditions: in vivo; procedure, shortened: as §2

CC(=O)OCc1c(COC(C)=O)c(-c2ccccc2)n2c1CCC2
Activity (P388 [1]): -6.1 g
Activity (P388 [2]): -0.3 g
Activity (L1210): -2.6 g
Activity (P388 [3]): -1.2 g
Activity (P388 [4]): -2 g
Activity (P388 [5]): -2.8 g
Activity (Mus musculus [6]): Non-toxic
T/C (P388 [7]): 126%
Activity (Mus musculus [8]): Toxic
Activity (P388 [9]): -2.5 g
Activity (Mus musculus [10]): Non-toxic

— ChEMBL document CHEMBL3244396, “Synthesis and antileukemic activity of 5-substituted 2,3-dihydro-6,7-bis(hydroxymethyl)-1H-pyrrolizine diesters” (J Med Chem, 1977)
